In brackets after ≈: the same amount, converted by molar mass. Activity calls are given as the source filed them. No cut-off for these calls is given here.

The source of these data is ChEMBL document CHEMBL1649547, “Telavancin disrupts the functional integrity of the bacterial membrane through targeted interaction with the cell wall precursor lipid II” (Antimicrob Agents Chemother, 2009).

Test [1] deals with Staphylococcus aureus. Kind of test: Antibacterial activity against Staphylococcus aureus. Format: functional. The method in brief: (§1)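 MIC determined with commercially manufactured dry-form panels; the organisms were grown in cation-adjusted Mueller-Hinton II broth.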
Test [2] concerns Staphylococcus aureus. Kind of test: Antibacterial activity against Staphylococcus aureus assessed as induction of bacterial membrane depolarization at 8 ug/ml by flow cytometry. Format: functional. The method in brief: (§2)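 Membrane potential was measured with DiOC2(3) flow cytometry. Early-exponential cultures (A625 = 0.3) in cation-adjusted MHB were diluted to 106 CFU/ml and dosed in 5-ml aliquots at 37°C with shaking. Samples were stained 5 min with 30 µM DiOC2(3) (final). 5,000 events per sample were collected. The red/green fluorescence ratio was gated against a CCCP-depolarized population. The endpoint was 90 min unless noted.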
(In flow cytometry, cells or beads pass a laser one at a time.)

In test [3] the test system is Staphylococcus aureus. Nature of the test: Antibacterial activity against Staphylococcus aureus assessed as induction of bacterial cell lysis at 8 to 32 ug/ml by turbidity assay. Format: functional, organism-based. The method in brief: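 S. aureus ATCC 33591 was grown in cation-adjusted MHB to early exponential phase (A625 = 0.3). 5-ml aliquots received compound at the final concentration and were incubated in a shaking 37°C water bath. Lysis was followed by turbidity. Cells were also imaged by microscopy at 0, 2 and 6 h, scoring at least 30 cells per condition. Lysostaphin served as the lysis control. Means ± SD of three independent experiments.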

In test [4] the test system is Staphylococcus aureus. Kind of test: Antibacterial activity against vancomycin-intermediate Staphylococcus aureus ATCC 700699. Format: functional. The method in brief: as §1
Test [5] relates to Staphylococcus aureus. Kind of test: Antibacterial activity against Staphylococcus aureus assessed as induction of bacterial membrane depolarization by flow cytometry. Format: functional, organism-based. The method in brief: (§3)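 S. aureus ATCC 29213 grown in MHB at 37°C to A625 = 0.3, diluted to 10^6 CFU/ml in MHB. Compound added to 5 ml aliquots, shaking water bath at 37°C, usually 90 min endpoint. Samples mixed 1:1 with DiOC2(3) (final 30 µM) and stained 5 min. Flow cytometry of 5,000 events, red/green ratio; depolarized gate set from CCCP. IC50 from four-parameter sigmoidal fit.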

The subject of test [6] is Staphylococcus aureus. Kind of test: Antibacterial activity against Staphylococcus aureus grown in MHB medium assessed as induction of bacterial membrane depolarization at 2 to 32 ug/ml by flow cytometry. Format: functional, organism-based. The method in brief: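 MHB-grown S. aureus either kept in MHB or washed and resuspended in cation-containing PBS, then equilibrated 10 min at 37°C before telavancin 2–32 µg/ml. Time course of depolarization measured by DiOC2(3) flow cytometry (final 30 µM, 5 min stain, red/green ratio). Three independent experiments.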

Test [7] deals with Staphylococcus aureus. Kind of test: Antibacterial activity against Staphylococcus aureus in presence of 0.5 mM D-Ala-D-Ala. Format: functional.
The subject of test [8] is Staphylococcus aureus. Nature of the test: Antibacterial activity against Staphylococcus aureus assessed as induction of bacterial membrane depolarization at 8 ug/ml by flow cytometry in presence of 0.5 mM D-Ala-D-Ala. Format: functional. The method in brief: (§4)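 S. aureus at 10^6 CFU/ml in MHB at 37°C. dKAA tripeptide (0.05, 0.5 or 5 mM) added before telavancin (8 or 32 µg/ml), 60 min reading. DiOC2(3) staining (final 30 µM, 5 min), flow cytometry of 5,000 events, red/green fluorescence ratio; depolarized gate defined with CCCP-treated cells.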

For test [9], the system named is Staphylococcus aureus. Kind of test: Inhibition of bacterial cell wall precursor lipid 2 synthesis in Staphylococcus aureus assessed as induction of membrane depolarization at 32 ug/ml by flow cytometry in presence of fosfomycin. Format: functional. Set-up: scale not given: the % may be the effect or the level left. The method in brief:
(§5)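 Cells then exposed to telavancin 32 µg/ml for 15 min (nisin 2 µg/ml, 5 min). DiOC2(3) flow cytometry. Percent depolarization expressed relative to samples without pretreatment.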

For test [10], the system named is Staphylococcus aureus. Nature of the test: Antibacterial activity against daptomycin-nonsusceptible Staphylococcus aureus MED2034. Format: functional. The method in brief: as §1
The subject of test [11] is Staphylococcus aureus. Kind of test: Antibacterial activity against Staphylococcus aureus assessed as bacterial count at 8 to 32 ug/ml by turbidity assay. Format: functional. The method in brief:
(§6)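 S. aureus ATCC 33591 grown in MHB to early exponential phase (A625 = 0.3). 5 ml aliquots treated at final concentration, shaking water bath at 37°C. Turbidity read by spectrophotometer. Lysis also scored by microscopy: intact cells dark, lysed cells transparent; imaged at 0, 2 and 6 h, at least 30 cells per condition. Lysostaphin as lysis control. Three independent experiments.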

In test [12] the test system is Staphylococcus aureus. Nature of the test: Antibacterial activity against vancomycin-intermediate Staphylococcus aureus ATCC 700699 assessed as induction of bacterial membrane depolarization at 32 ug/ml by flow cytometry. Format: functional. The method in brief:
(§7)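 Strains with resistance phenotypes tested in the DiOC2(3) flow-cytometric depolarization assay. Cells at 10^6 CFU/ml in MHB at 37°C, dye final 30 µM, 5 min stain, 5,000 events, red/green ratio. Percent depolarization followed over time.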

The subject of test [13] is Staphylococcus aureus. Kind of test: Antibacterial activity against daptomycin-nonsusceptible Staphylococcus aureus MED2034 assessed as induction of bacterial membrane depolarization at 32 ug/ml by flow cytometry. Format: functional. The method in brief: as §2
Test [14] has as its system Staphylococcus aureus. Nature of the test: Antibacterial activity against methicillin-resistant Staphylococcus aureus ATCC 33591. Format: functional. The method in brief: as §1
A further test concerns Cell membrane. Kind of test: Binding affinity to cell membrane of Staphylococcus aureus grown in MHB medium at 8 ug/ml by scintillation counting relative to control. The method in brief: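 S. aureus at 10^8 CFU/ml in MHB or PBS at 37°C, exposed to [14C]telavancin 8 µg/ml over 2 h. At each time point, cells collected on 0.2-µm filter plate, dried overnight at 37°C, and scintillation counted. Three independent experiments.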

In test [15] the test system is Staphylococcus aureus. Nature of the test: Inhibition of bacterial cell wall precursor lipid 2 synthesis in Staphylococcus aureus assessed as induction of membrane depolarization at 32 ug/ml by flow cytometry in presence of bacitracin. Format: functional. Also on record: scale not given: the % may be the effect or the level left. The method in brief:
as §5

For test [16], the system named is Staphylococcus aureus. Nature of the test: Antibacterial activity against Staphylococcus aureus assessed as induction of bacterial membrane depolarization at 8 ug/ml by flow cytometry in presence of 0.05 mM D-Ala-D-Ala. Format: functional. The method in brief:
as §4

Test [17] deals with Staphylococcus aureus. Kind of test: Antibacterial activity against Staphylococcus aureus in presence of 0.05 mM D-Ala-D-Ala. Format: functional.
Test [18] deals with Staphylococcus aureus. Nature of the test: Antibacterial activity against Staphylococcus aureus in presence of 5 mM D-Ala-D-Ala. Format: functional.
For test [19], the system named is Staphylococcus aureus. Kind of test: Antibacterial activity against Staphylococcus aureus assessed as change in cellular membrane integrity at 8 to 32 ug/ml up to 6 hrs by spectrophotometry. Format: functional, organism-based. The method in brief:
as §6

Test [20] has as its system Staphylococcus aureus. Kind of test: Antibacterial activity against heterogeneous vancomycin-intermediate Staphylococcus aureus ATCC 700698. Format: functional.
For test [21], the system named is Staphylococcus aureus. Kind of test: Antibacterial activity against Staphylococcus aureus assessed as induction of bacterial membrane depolarization at 32 ug/ml by flow cytometry in presence of 0.05 mM D-Ala-D-Ala. Format: functional. The method in brief: as §4
In test [22] the test system is Staphylococcus aureus. Nature of the test: Antibacterial activity against Staphylococcus aureus assessed as induction of bacterial cell lysis at 8 to 32 ug/ml by spectrophotometry. Format: functional, organism-based. The method in brief:
as §6

For test [23], the system named is Staphylococcus aureus. Kind of test: Antibacterial activity against Staphylococcus aureus assessed as induction of bacterial membrane depolarization at 32 ug/ml by flow cytometry in presence of 5 mM D-Ala-D-Ala. Format: functional. The method in brief: as §4
Test [24] deals with Staphylococcus aureus. Kind of test: Antibacterial activity against Staphylococcus aureus assessed as induction of bacterial membrane depolarization at 8 ug/ml by flow cytometry in presence of 5 mM D-Ala-D-Ala. Format: functional. The method in brief: as §4
Test [25] concerns Staphylococcus aureus. Nature of the test: Antibacterial activity against Staphylococcus aureus assessed as induction of bacterial membrane depolarization at 32 ug/ml by flow cytometry in presence of 0.5 mM D-Ala-D-Ala. Format: functional. The method in brief: as §4
In test [26] the test system is Staphylococcus aureus. Nature of the test: Antibacterial activity against Staphylococcus aureus assessed as induction of bacterial membrane depolarization at 32 ug/ml by flow cytometry. Format: functional. The method in brief:
as §3

Test [27] has as its system Staphylococcus aureus. Nature of the test: Antibacterial activity against heterogeneous vancomycin-intermediate Staphylococcus aureus ATCC 700698 assessed as induction of bacterial membrane depolarization at 32 ug/ml by flow cytometry. Format: functional. The method in brief: as §7
The test system of test [28] is Staphylococcus aureus. Kind of test: Inhibition of bacterial cell wall precursor lipid 2 synthesis in Staphylococcus aureus assessed as induction of membrane depolarization at 32 ug/ml by flow cytometry in presence of D-cycloserine. Also on record: scale not given: the % may be the effect or the level left. Format: functional. The method in brief:
as §5

For `CCCCCCCCCCNCCN[C@@]1(C)C[C@H](O[C@H]2[C@H](Oc3c4cc5cc3Oc3ccc(cc3Cl)[C@H](O)[C@@H](NC(=O)O)C(=O)N[C@@H](CC(N)=O)C(=O)N[C@H]5C(=O)N[C@H]3C(=O)N[C@H](C(=O)N[C@H](C(=O)O)c5cc(O)c(CNCP(=O)(O)O)c(O)c5-c5cc3ccc5O)[C@H](O)c3ccc(c(Cl)c3)O4)O[C@H](CO)[C@@H](O)[C@@H]2O)O[C@@H](C)[C@H]1O`, in the test on Staphylococcus aureus [1], the minimum inhibitory concentration (MIC) – broadly, the least concentration at which growth counts as inhibited – was found to be 8 mg/L (≈ 4.78 µM). In addition, the Activity with Staphylococcus aureus [2] is given as 35%.

On to `CN[C@H](CC(C)C)C(=O)N[C@H]1C(=O)N[C@@H](CC(N)=O)C(=O)N[C@H]2C(=O)N[C@H]3C(=O)N[C@H](C(=O)N[C@H](C(=O)O)c4cc(O)cc(O)c4-c4cc3ccc4O)[C@H](O)c3ccc(c(Cl)c3)Oc3cc2cc(c3O[C@@H]2O[C@H](CO)[C@@H](O)[C@H](O)[C@H]2O[C@H]2C[C@](C)(N)[C@H](O)[C@H](C)O2)Oc2ccc(cc2Cl)[C@H]1O` [VANCOMYCIN], for which, in the test on Staphylococcus aureus [3], the outcome was inactive. This compound also gave an MIC against Staphylococcus aureus [4] of 8 mg/L (≈ 5.52 µM). Also, in the test with Staphylococcus aureus [5], the IC50 (as a rule, the midpoint of a concentration-inhibition curve) is > 96 mg/L.

For the compound `CCCCCCCCCCNCCN[C@@]1(C)C[C@H](O[C@H]2[C@H](Oc3c4cc5cc3Oc3ccc(cc3Cl)[C@@H](O)[C@@H](NC(=O)[C@@H](CC(C)C)NC)C(=O)N[C@@H](CC(N)=O)C(=O)N[C@H]5C(=O)N[C@H]3C(=O)N[C@H](C(=O)N[C@H](C(=O)O)c5cc(O)c(CNCP(=O)(O)O)c(O)c5-c5cc3ccc5O)[C@H](O)c3ccc(c(Cl)c3)O4)O[C@H](CO)[C@@H](O)[C@@H]2O)O[C@@H](C)[C@H]1O` [TELAVANCIN], in the test with Staphylococcus aureus [6], the result was Active. The MIC was 1 mg/L in the test on Staphylococcus aureus [7]; ≤ 0.5 mg/L in the test on Staphylococcus aureus [10]; 0.25 mg/L (≈ 0.142 µM) with Staphylococcus aureus [1]; ≤ 0.5 mg/L in the test with Staphylococcus aureus [14]; 0.5 mg/L with Staphylococcus aureus [17]; 4 mg/L in the test on Staphylococcus aureus [18]. The minimum inhibitory concentration (MIC) with Staphylococcus aureus [4] is 0.5 mg/L (≈ 0.285 µM); in the test on Staphylococcus aureus [20] it was ≤ 0.5 mg/L. Moreover, the Activity in the test on Staphylococcus aureus [8] amounted to 17%; with Staphylococcus aureus [9] it was 29%; with Staphylococcus aureus [12], 61%; in the test with Staphylococcus aureus [13] it was 77%; in the test with Staphylococcus aureus [15], 27%; in the test with Staphylococcus aureus [16], 33%. Besides, the Activity in the test on Staphylococcus aureus [21] is 68%; in the test with Staphylococcus aureus [2], 49%; in the test with Staphylococcus aureus [23], 14%; with Staphylococcus aureus [24], 7%; with Staphylococcus aureus [5], “Dose-dependent effect”; with Staphylococcus aureus [25], 19%. In addition, the Activity in the test on Staphylococcus aureus [26] is given as 94%; in the test on Staphylococcus aureus [27], 78%; in the test on Staphylococcus aureus [28] it was 38%. Besides, the log10CFU/ml in the test on Staphylococcus aureus [11] is given as 3. In the test on Cell membrane, this compound returned a fold change (FC) of 2.8. Further, the result with Staphylococcus aureus [19] and with Staphylococcus aureus [22] was inactive. Also, in the test with Staphylococcus aureus [5], the half-inhibitory concentration (IC50) came out at 3.6 mg/L (≈ 2.05 µM).

On to `CCCCCCCCCCO` [DECANOL], for which the outcome in the test on Staphylococcus aureus [6] was Active. Besides, the MIC in the test with Staphylococcus aureus [1] is 128 mg/L (≈ 809 µM).

In the case of `CCCCCCCCCC(=O)N[C@@H](Cc1c[nH]c2ccccc12)C(=O)N[C@H](CC(N)=O)C(=O)N[C@@H](CC(=O)O)C(=O)N[C@@H]1C(=O)NCC(=O)N[C@@H](CCCN)C(=O)N[C@@H](CC(=O)O)C(=O)N[C@H](C)C(=O)N[C@@H](CC(=O)O)C(=O)NCC(=O)N[C@H](CO)C(=O)N[C@@H]([C@H](C)CC(=O)O)C(=O)N[C@@H](CC(=O)c2ccccc2N)C(=O)O[C@@H]1C`, inhibition of growth with Staphylococcus aureus [10] (MIC) required 4 mg/L (≈ 2.47 µM).
